The source made the active and inactive calls. The calls are words filed in the database; no cut-off is given here.
What was measured:
Canis familiaris [1] = assay: Inhibition of histamine stimulated gastric acid secretion in adult mongrel dogs at dose 1 mg/kg given intravenously; type: functional; details: Canis lupus familiaris, Stomach, route intravenous
Outline: (§1)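 Dogs with Heidenhain pouches, 12–18 kg, fasted 18 h. Compound given iv in 3 mL or by gavage in 5 mL of 0.4% methylcellulose/saline, 1 h after infusion start. 30-min collections titrated. Summed 3-h AO against the same dog's control AO gives % inhibition. Usually one dog per compound.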

Canis familiaris [2] = assay: Inhibition of histamine stimulated gastric acid secretion in adult mongrel dogs at dose 5 mg/kg given intravenously; type: functional; details: Canis lupus familiaris, Stomach, route intravenous; outline: as §1
Canis familiaris [3] = assay: Inhibition of histamine stimulated gastric acid secretion in adult mongrel dogs at dose 4 mg/kg given orally; type: functional; details: Canis lupus familiaris, Stomach, route oral; outline: as §1
Canis familiaris [4] = assay: Inhibition of histamine stimulated gastric acid secretion in adult mongrel dogs at dose 8 mg/kg given orally; type: functional; details: Canis lupus familiaris, Stomach, route oral; outline: as §1
Canis familiaris [5] = assay: Inhibition of histamine stimulated gastric acid secretion in adult mongrel dogs at dose 0.1 mg/kg given intravenously; type: functional; details: Canis lupus familiaris, Stomach, route intravenous; outline: as §1
Rattus norvegicus [6] = assay: Gastric antisecretory activity in the pylorus-ligated rat and the reduction in acid output was measured after 4 hr by intraperitoneal (ip) administration of 40 mg/kg dose.; type: functional
Outline: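 Male Charles River CD rats, 150–200 g, fasted 24 h. Pylorus ligated under Brevital anesthesia. 40 mg/kg given ip in 2.5% Tween 80 at ligation. Stomach contents collected at 4 h and titrated with 0.1 N NaOH to pH 7.0. % inhibition from mean AO, 6 treated vs 8 control rats. Student's t test.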

Rattus norvegicus [7] = species on record: Rattus norvegicus; assay: Oral gastric cytoprotective activity in the rat against ethanol-induced lesions; type: functional; details: Stomach
Outline: (§2)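 Rats fasted and water-deprived for 20 h. Compound given orally, 1–30 mg/kg in 0.4% methylcellulose/saline, 30 min before 1 mL absolute ethanol po. Killed 1 h after ethanol. Linear hemorrhagic lesion lengths totalled per stomach, expressed as group mean. ED50 by linear regression.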

Canis familiaris [8] = assay: Inhibition of histamine stimulated gastric acid secretion in mongrel dogs following 4 mg/kg p.o. administration.; type: functional; details: Canis lupus familiaris, Stomach, route oral; outline: as §1
Canis familiaris [9] = assay: Inhibition of histamine stimulated gastric acid secretion in adult mongrel dogs at dose 2 mg/kg given intravenously; type: functional; details: Canis lupus familiaris, Stomach, route intravenous; outline: as §1
Rattus norvegicus [10] = species on record: Rattus norvegicus; assay: Oral gastric cytoprotective activity in the rat against ethanol-induced lesions was evaluated; details: Stomach
Canis familiaris [11] = assay: Inhibition of histamine stimulated gastric acid secretion in adult mongrel dogs at dose 2 mg/kg given orally; type: functional; details: Canis lupus familiaris, Stomach, route oral; outline: as §1
Canis familiaris [12] = assay: Effective dose against histamine stimulated gastric acid secretion in adult mongrel dogs given orally; type: functional; details: Canis lupus familiaris, Stomach, po
Canis familiaris [13] = assay: Effective dose against histamine stimulated gastric acid secretion in adult mongrel dogs given orally; value ranges from 2.1-14.0; type: functional; details: Canis lupus familiaris, Stomach, po
Canis familiaris [14] = assay: Effective dose against histamine stimulated gastric acid secretion in adult mongrel dogs given intravenously; value ranges from 0.01-1.19; type: functional; details: Canis lupus familiaris, Stomach, iv
Rattus norvegicus [15] = species on record: Rattus norvegicus; assay: Oral gastric cytoprotective activity in the rat against ethanol-induced lesions was evaluated; NA=Inactive.; type: functional, organism-based; details: Stomach; outline: as §2
Canis familiaris [16] = species on record: Canis familiaris; assay: Relative potency was calculated; value ranges from 0.1-2.1; type: functional, Canis lupus familiaris

| Compound | inhibition in vivo at 1 mg/kg (Canis familiaris [1]) | inhibition in vivo at 5 mg/kg (Canis familiaris [2]) | inhibition in vivo at 4 mg/kg (Canis familiaris [3]) | inhibition in vivo at 8 mg/kg (Canis familiaris [4]) | inhibition in vivo at 0.1 mg/kg (Canis familiaris [5]) | inhibition in vivo at 40 mg/kg (Rattus norvegicus [6]) | ED50 (Rattus norvegicus [7]) | inhibition in vivo at 4 mg/kg (Canis familiaris [8]) | inhibition in vivo at 2 mg/kg (Canis familiaris [9]) | ED50 (Rattus norvegicus [10]) | inhibition in vivo at 2 mg/kg (Canis familiaris [11]) | ED50 (Canis familiaris [12]) | ED50 (Canis familiaris [13]) | ED50 (Canis familiaris [14]) | ED50 (Rattus norvegicus [15]) | Relative potency (Canis familiaris [16]) |
| --- | --- | --- | --- | --- | --- | --- | --- | --- | --- | --- | --- | --- | --- | --- | --- | --- |
| Cc1nc2c(OCc3cccs3)cccn2c1CC#N | 90% | 99% | 17% | 75% | 26% | 96% | 7 mg/kg |  |  |  |  |  |  |  |  |  |
| [C-]#[N+]Cc1c(C)nc2c(OCc3ccccc3)cccn12 |  |  |  | 94% | 37% | 96% |  | 8% | 94% | 2.2 mg/kg |  |  |  |  |  |  |
| Cc1nc2c(OCc3ccc(Cl)cc3)cccn2c1CC#N |  | 95% |  | 70% | 29% | 90% | 6.6 mg/kg | 56% | 58% |  | 30% |  |  |  |  |  |
| Cc1nc2c(OCc3ccsc3)cccn2c1CC#N |  | 97% |  | 88% | 70% | 91% | 2 mg/kg | 77% |  |  | 40% | 2.7 mg/kg |  |  |  |  |
| Cc1nc2c(CSc3ccccc3)cccn2c1C | 31% |  |  |  |  | 29% |  |  |  | 6.4 mg/kg |  |  |  |  |  |  |
| Cc1nc2c(OCc3ccccc3)cccn2c1CC#N | 88% | 99% |  | 77% | 49% | 98% | 3 mg/kg | 42% | 95% |  | 20% |  | 4.4 mg/kg | 0.09 mg/kg |  |  |
| Cc1nc2c(OCc3ccccc3)cccn2c1C#N |  | 4% |  |  |  | 25% |  |  |  |  |  |  |  |  | inactive |  |
| Cc1nc2c(CCc3ccccc3)cccn2c1CC#N |  | 96% | 3% | 83% | 74% | 99% | 7 mg/kg |  | 92% |  |  |  |  |  |  |  |
| Cc1nc2c(OCc3ccccc3)cccn2c1C(=O)O |  | 4% |  |  |  | 0% |  |  |  |  |  |  |  |  | inactive |  |
| Cc1nc2c(NCc3ccccc3)cccn2c1CC#N |  | 98% |  | 75% | 85% | 98% | 2 mg/kg | 35% | 96% |  |  |  | 6.7 mg/kg |  |  | 1.5 |

Reference: ChEMBL document CHEMBL1122898, “Antiulcer agents. 1. Gastric antisecretory and cytoprotective properties of substituted imidazo[1,2-a]pyridines” (1985)
